Compound activity deposited in PubChem BioAssay by The Scripps Research Institute Molecular Screening Center.
CHO-K1 Ca PAM: M1 PAM counterscreen hit in parental CHO-K1 cells; ATP EC20, Fluo-8 calcium fluorescence; 0% at ATP EC20, 100% at ATP max; activation, % at 3 µM; 360,000 tested, 0.02% active; AID 602247;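 active = activation above the run cutoff, the mean activation of all test compounds plus 3 SD, cut at about 40% in these data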;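 note: peak over basal fluorescence ratio in a 140 s read after ATP addition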
TRPN1 ag: zebrafish TRPN1 (NompC) channel agonism; HEK293 zebrafish TRPN1-YFP, Fluo-8 calcium fluorescence; 100% = response to 87 µM carbachol; activation, % at 3 µM; 220,000 tested, 0.18% active;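 active = activation above its plate's cutoff, the mean activation of test wells on that plate plus 3 SD, cut at about 19% in these data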;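 note: 0% = DMSO alone and 100% = 87 µM carbachol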
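Material: zebrafish TRPN1-YFP in HEK293 cells. Doses: one dose of 3 µM, 0.3% DMSO. Incubation: dye 1 h 37 °C plus 30 min RT. Measured by: intracellular calcium fluorescence with Fluo-8.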
M1 ag parental: nonselective activator or artifact in parental CHO-K1 cells. 360,000 tested, 0.48% active. AID 602248. Fluo-8 calcium fluorescence; scaled to maximal ATP response, vehicle zero. activation, % at 3 µM; in the data active = activation above about 15%;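 note: untransfected CHO-K1 host cells lacking M1 receptor as counterscreen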
CHO-K1 Ca antag: counter-screen for M1 antagonists: effect in parental CHO-K1 cells | inhibition, % at 3 µM | ATP-induced calcium, Fluo-8 fluorescence | 360,000 tested, 0.6% active;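 active = inhibition above a per-plate cutoff, the plate's mean sample inhibition plus 3 SD, cut at about 24% in these data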;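 note: 0% = DMSO plus EC80 ATP and 100% = DMSO alone without ATP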
TRPML3 ag: human mucolipin-3 channel agonism; HEK293 TRPML3-YFP, Fluo-8 calcium fluorescence; 100% = the carbachol control signal; activation, % at 3 µM; 220,000 tested, 0.29% active;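 active = activation above its plate's cutoff, the mean activation of the plate's test wells plus 3 SD, cut at about 12% in these data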;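 note: 0% = DMSO only wells and 100% = carbachol wells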
Target sequence (Q8TDD5 whole entry, looked up): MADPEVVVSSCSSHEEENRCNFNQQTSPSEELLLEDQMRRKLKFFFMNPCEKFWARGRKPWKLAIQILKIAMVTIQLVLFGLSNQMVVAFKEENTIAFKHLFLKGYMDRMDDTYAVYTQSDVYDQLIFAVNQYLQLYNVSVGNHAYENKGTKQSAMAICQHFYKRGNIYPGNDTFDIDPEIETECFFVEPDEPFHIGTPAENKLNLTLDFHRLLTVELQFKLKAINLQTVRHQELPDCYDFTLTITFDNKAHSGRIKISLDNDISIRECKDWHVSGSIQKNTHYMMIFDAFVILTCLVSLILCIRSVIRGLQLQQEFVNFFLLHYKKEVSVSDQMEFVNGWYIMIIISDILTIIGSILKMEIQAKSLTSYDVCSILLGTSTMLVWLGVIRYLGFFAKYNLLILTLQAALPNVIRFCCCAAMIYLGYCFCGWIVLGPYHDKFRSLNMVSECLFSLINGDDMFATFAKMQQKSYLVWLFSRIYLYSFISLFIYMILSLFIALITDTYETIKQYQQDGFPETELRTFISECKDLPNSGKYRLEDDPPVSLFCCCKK
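Test system – HEK293 line with stable expression of human TRPML3-YFP channel · Control set – carbachol 87 µM final as high control (100%), DMSO as low control (0%) · Signal – Fluo-8 calcium dye fluorescence, ex 470-495, em 515-575 nm · Incubation – 1-h 37 °C dye load, 5-s basal, 120-s post-compound reads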
* = called active by the depositor. Compounds with a hit are over-represented: about 1.2% of the library has one in this group of screens.

How did Cc1ccc(C(OCC(O)CNCc2ccc(F)cc2)c2ccccc2)cc1 (centres undefined) do in these assays?
CHO-K1 Ca PAM: 11.5; M1 ag parental: 17.4*; CHO-K1 Ca antag: 35.6*

Results for CN1CCN(S(=O)(=O)c2ccc3c(c2)C(C)(C)C(=O)N3C)CC1 ?
CHO-K1 Ca PAM: -5.2; M1 ag parental: 0.2; CHO-K1 Ca antag: 24.6*

How did CCc1sc(C(=O)NCCc2ccc(S(N)(=O)=O)cc2)cc1C do in these assays?
CHO-K1 Ca PAM: 11.4; M1 ag parental: 1.3; CHO-K1 Ca antag: -0.8

Results for CC(=O)Nc1ccccc1-c1cccc2nccn12 ?
CHO-K1 Ca PAM: 18.4; M1 ag parental: 0.2; CHO-K1 Ca antag: -7.0

How did CN1CCN(c2ccc(-c3cc(NC=O)c4ncc(-c5ccccc5)n4c3)cc2)CC1 do in these assays?
CHO-K1 Ca PAM: 4.6; M1 ag parental: 1.2; CHO-K1 Ca antag: -2.3

How did CC(=O)NC(c1ccc(F)c(F)c1)c1nc(-c2cccc(C(C)C)c2)cs1 (centres undefined) do in these assays?
CHO-K1 Ca PAM: 14.3; M1 ag parental: 0.6; CHO-K1 Ca antag: -5.8

What do the screens show for `CCOC(=O)C1CCCN(Cc2cn[nH]c2-c2ccc(F)cc2F)C1` (centres undefined)?
CHO-K1 Ca PAM: 7.8; TRPN1 ag: 0.8; M1 ag parental: 18.1*; CHO-K1 Ca antag: 3.7; TRPML3 ag: 0.6

Results for CCc1nc2c(OCc3c(C)noc3C)cccn2c1N(C)C(=O)c1ccccc1F ?
CHO-K1 Ca PAM: -5.7; M1 ag parental: 0.4; CHO-K1 Ca antag: -3.1

Results for O=C(Nc1nnc(SCc2ccccc2F)s1)C1=COCCO1 ?
CHO-K1 Ca PAM: -8.0; M1 ag parental: 17.3*; CHO-K1 Ca antag: 9.7

How did COc1cc(OC)cc(C(=O)NCC(=O)OCc2cc(=O)oc3cc(OC)ccc23)c1 do in these assays?
CHO-K1 Ca PAM: 14.9; TRPN1 ag: -0.2; M1 ag parental: 17.9*; CHO-K1 Ca antag: 3.1; TRPML3 ag: -0.3

Results for CC1=C(C(=O)N2CCOCC2)CC(CC(=O)NC2CCCCC2)C(=O)N1Cc1ccc(F)cc1 (centres undefined) ?
CHO-K1 Ca PAM: 11.6; M1 ag parental: -0.1; CHO-K1 Ca antag: -18.2

Results for Cc1ccc(CNC(=O)CC[C@H]2O[C@@H](n3cc(C)c(=O)[nH]c3=O)C[C@@H]2O)o1 ?
CHO-K1 Ca PAM: -2.2; M1 ag parental: -0.2; CHO-K1 Ca antag: -5.3

How did O=C(Nc1ccccc1)Nc1cccc(Cl)c1 do in these assays?
CHO-K1 Ca PAM: 5.1; TRPN1 ag: 10.2; M1 ag parental: 14.5; CHO-K1 Ca antag: 7.9; TRPML3 ag: 4.7

How did Cc1onc(-c2ccccc2)c1C(=O)NC(=S)NNC(=O)c1ccco1 do in these assays?
CHO-K1 Ca PAM: 7.5; TRPN1 ag: 6.9; M1 ag parental: 18.4*; CHO-K1 Ca antag: -3.6; TRPML3 ag: 11.4

How did CC[n+]1c(/C=C/c2c[nH]c3ccccc23)ccc2cc(C)ccc21 do in these assays?
TRPN1 ag: 30.3*; TRPML3 ag: 9.7

What do the screens show for `CCN(CC)c1ccc(/C=C(/C#N)C(=O)NCc2ccccc2)o1`?
CHO-K1 Ca PAM: 1.8; TRPN1 ag: 9.1; M1 ag parental: 27.5*; CHO-K1 Ca antag: 11.7; TRPML3 ag: 13.7*

What do the screens show for `CCN(CC)c1ccc(/C=C(/C#N)c2nc3ccc(C)cc3[nH]2)c(OC(C)C)c1`?
CHO-K1 Ca PAM: -13.8; TRPN1 ag: 29.7*; M1 ag parental: 39.3*; CHO-K1 Ca antag: 49.8*; TRPML3 ag: 22.7*

What do the screens show for `CSc1ccccc1NS(=O)(=O)c1ccccc1`?
CHO-K1 Ca PAM: -7.6; TRPN1 ag: -2.5; M1 ag parental: -0.4; CHO-K1 Ca antag: 25.3*; TRPML3 ag: -0.6

What do the screens show for `Cc1ccc(S(=O)(=O)CCC(=O)OCC(=O)c2c(N)n(CC(C)C)c(=O)n(C)c2=O)cc1`?
CHO-K1 Ca PAM: -6.3; M1 ag parental: 18.4*; CHO-K1 Ca antag: 3.5

How did COC(=O)c1[nH]c2ccccc2c1NC(=O)CN1CCN(c2cccc(OC)c2)C(C)C1 (centres undefined) do in these assays?
CHO-K1 Ca PAM: -6.8; TRPN1 ag: 1.6; M1 ag parental: 1.7; CHO-K1 Ca antag: 28.1*; TRPML3 ag: 0.5

Results for CC(C)C[C@@H]1Cc2[nH]c(=S)[nH]c(=O)c2[C@H](C)O1 ?
CHO-K1 Ca PAM: 14.8; M1 ag parental: 0.0; CHO-K1 Ca antag: -12.1

How did COc1cc(-c2cc(NC=O)c3ncc(-c4ccc(C(C)=O)cc4)n3c2)ccc1O do in these assays?
CHO-K1 Ca PAM: 19.1; M1 ag parental: 3.3; CHO-K1 Ca antag: -8.3

Results for Cc1ccc(CS(=O)(=O)c2cn(CC(=O)N3CCOCC3)c3ccccc23)cc1 ?
CHO-K1 Ca PAM: -3.7; M1 ag parental: 2.1; CHO-K1 Ca antag: -5.3

What do the screens show for `CCc1nc2ccc(C(=O)NCc3cccs3)cn2c1N(CC)Cc1cccc(Br)c1`?
CHO-K1 Ca PAM: 10.8; M1 ag parental: 0.7; CHO-K1 Ca antag: 6.6

How did CCCn1c(N)c(C(=O)NS(=O)(=O)c2ccc(C)cc2)c(=O)n(C)c1=O do in these assays?
CHO-K1 Ca PAM: 2.5; TRPN1 ag: 2.5; M1 ag parental: 16.6*; CHO-K1 Ca antag: 6.4; TRPML3 ag: 3.0

How did Brc1ccc(C2=CC(c3cccs3)n3ncnc3N2)cc1 (centres undefined) do in these assays?
CHO-K1 Ca PAM: -9.9; TRPN1 ag: 2.4; M1 ag parental: 33.0*; CHO-K1 Ca antag: 2.0; TRPML3 ag: 1.8

What do the screens show for `O=S1(=O)CC(N2CCCCC2)CN1Cc1cn(Cc2cccc(Cl)c2)nn1` (centres undefined)?
CHO-K1 Ca PAM: 1.0; M1 ag parental: -0.1; CHO-K1 Ca antag: -13.4

How did Oc1ccc(Br)cc1C=Nc1ccc2c3c(cccc13)CC2 do in these assays?
CHO-K1 Ca PAM: 2.7; TRPN1 ag: 7.9; M1 ag parental: 22.0*; CHO-K1 Ca antag: 32.4*; TRPML3 ag: 2.7

Results for COc1cc(NC(=O)Nc2cccc([N+](=O)[O-])c2)cc(OC)c1 ?
CHO-K1 Ca PAM: -7.4; TRPN1 ag: 11.2; M1 ag parental: 15.2*; CHO-K1 Ca antag: 10.0; TRPML3 ag: 7.9

How did Nc1ccc2c3c(cccc13)C(=O)N(c1ccccc1)C2=O do in these assays?
CHO-K1 Ca PAM: -19.9; TRPN1 ag: 125.4*; M1 ag parental: 50.2*; CHO-K1 Ca antag: 25.7*; TRPML3 ag: 111.2*

Results for Cc1ccc(S(=O)(=O)Nc2ccc(Nc3nccn4c(-c5ccc6ccccc6c5)cnc34)cc2)cc1 ?
CHO-K1 Ca PAM: 7.0; M1 ag parental: -0.3; CHO-K1 Ca antag: -2.6

How did C[C@H](NC(=O)C1CCN(S(=O)(=O)c2ccccc2)CC1)C(=O)NCc1ccncc1 do in these assays?
CHO-K1 Ca PAM: -4.9; M1 ag parental: 0.0; CHO-K1 Ca antag: 11.8

How did COC(=O)c1ccc(NC(=O)Nc2ccc(F)cc2)cc1 do in these assays?
CHO-K1 Ca PAM: 7.0; TRPN1 ag: 11.3; M1 ag parental: 8.6; CHO-K1 Ca antag: 19.5; TRPML3 ag: 10.6
